Our source for the inhibition, survival and Activity values is ChEMBL document CHEMBL4145447, “4-arylamidobenzyl substituted 5-bromomethylene-2(5H)-furanones for chronic bacterial infection” (Eur J Med Chem, 2018).

The source made the active and inactive calls. The rule behind the calls is not given here.

The target of experiment [1] is T1, Anthranilate--CoA ligase (Pseudomonas aeruginosa (strain ATCC 15692 / DSM 22644 / CIP 104116 /JCM 14847 / LMG 12228 / 1C / PRS 101 / PAO1)) (UniProt Q9I4X3).
T1 sequence (whole entry): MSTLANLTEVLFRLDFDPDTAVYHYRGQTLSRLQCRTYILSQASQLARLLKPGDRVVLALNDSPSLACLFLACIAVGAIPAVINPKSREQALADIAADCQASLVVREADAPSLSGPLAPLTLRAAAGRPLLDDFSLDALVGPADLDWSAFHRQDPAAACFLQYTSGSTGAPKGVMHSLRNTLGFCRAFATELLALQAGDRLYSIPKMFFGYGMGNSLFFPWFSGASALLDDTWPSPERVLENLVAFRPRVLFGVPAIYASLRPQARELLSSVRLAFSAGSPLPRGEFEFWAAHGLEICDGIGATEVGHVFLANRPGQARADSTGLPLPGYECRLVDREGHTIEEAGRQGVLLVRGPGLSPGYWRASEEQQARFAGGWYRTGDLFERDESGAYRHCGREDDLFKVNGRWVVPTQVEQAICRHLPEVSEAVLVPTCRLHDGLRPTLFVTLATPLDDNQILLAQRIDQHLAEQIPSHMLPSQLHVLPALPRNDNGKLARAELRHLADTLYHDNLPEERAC
Put plainly: Inhibition of Pseudomonas aeruginosa PAO1 GFP-fused quorum sensing pqsA at 10 uM measured every 15 mins up to 12 hrs by GFP reporter gene assay relative to control. In outline:
(§1)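 GFP reporter strains of P. aeruginosa PAO1 (lasB-, rhlA- or pqsA-promoter fused to unstable gfp(ASV)) grown overnight in LB at 37 °C, 200 rpm, 18 h, then diluted 1:100. Culture mixed 1:1 with compound diluted in LB from 10 mM DMSO stock (0.1% DMSO final). Fluorescence (ex 485/em 528 nm) read every 15 min at 37 °C for ≥12 h.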
Background: A reporter such as luciferase makes a cellular process visible.

Experiment [2] concerns Mus musculus. Put plainly: Anti-inflammatory activity in LPS-induced sepsis shock mouse model assessed as survival rate at 5 mg/kg, iv pretreated daily for 5 days followed LPS treatment on day 5 at 1 hr post last dose and measured after 7 days relative to control. The format is functional. The essentials:
(§2)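 Male SPF mice, randomly grouped, dosed i.v. with compound dissolved in DMSO and diluted in physiological saline; vehicle group given a similar volume. LPS was injected on day 5, 1 h after the last administration. Survival was recorded every 12 h for 7 days after LPS, with 11 animals per group per figure legend.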

Experiment [3] addresses Elastase (Pseudomonas aeruginosa (strain ATCC 15692 / PAO1 / 1C / PRS 101 / LMG12228)) (UniProt P14756). Put plainly: Inhibition of Pseudomonas aeruginosa PAO1 GFP-fused quorum sensing lasB at 10 uM measured every 15 mins up to 12 hrs by GFP reporter gene assay relative to control. The essentials: as §1
The next experiment relates to RAW264.7. Briefly: Anti-inflammatory activity in mouse RAW264.7 cells assessed as inhibition of LPS-induced IL-6 production by measuring […] level at 10 uM preincubated for 2 hrs followed by LPS stimulation and measured after 6 hrs by ELISA (reference value: 94.6 +/- 5.9 pg/ml). The class given is functional. In general terms: An ELISA detects its analyte on a solid surface through an enzyme-linked reagent.

The target in experiment [4] is T2, Peroxisome proliferator-activated receptor gamma (Mus musculus) (UniProt P37238).
T2 sequence (whole entry): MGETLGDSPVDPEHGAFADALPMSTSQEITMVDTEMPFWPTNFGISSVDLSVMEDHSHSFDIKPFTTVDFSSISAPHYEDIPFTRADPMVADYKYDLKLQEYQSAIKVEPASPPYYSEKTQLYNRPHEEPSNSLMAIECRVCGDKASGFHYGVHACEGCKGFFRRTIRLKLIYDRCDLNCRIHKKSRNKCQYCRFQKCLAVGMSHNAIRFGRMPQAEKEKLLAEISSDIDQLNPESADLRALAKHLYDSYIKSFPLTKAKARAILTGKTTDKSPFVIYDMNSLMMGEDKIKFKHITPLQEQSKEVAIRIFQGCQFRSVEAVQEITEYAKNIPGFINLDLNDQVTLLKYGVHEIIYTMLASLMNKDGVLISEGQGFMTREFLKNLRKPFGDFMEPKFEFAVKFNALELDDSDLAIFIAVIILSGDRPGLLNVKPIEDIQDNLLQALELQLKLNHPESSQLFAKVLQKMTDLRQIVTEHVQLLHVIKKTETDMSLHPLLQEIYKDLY
Briefly: Agonist activity at PPARgamma in mouse RAW264.7 cells assessed as inhibition of LPS-induced ERk1/2 phosphorylation at Thr202/Tyr204 residues at 10 uM preincubated for 1 hr followed by LPS stimulation and measured after 4 hrs by Western blot analysis. The format is cell-based. In outline:
(§3)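 Western blot: RAW264.7 cells (2 × 10^6/well) pretreated 1 h with compound (10 µM), antagonist GW9662 (5 µM) where stated, then LPS 500 ng/mL for 4 h. Lysis on ice with PMSF, BCA-normalised protein on SDS gels, PVDF transfer, milk block, phospho- and total-protein primary antibodies, HRP secondary, ECL detection. Densitometry normalised to internal control; n = 3.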
Background: In western blotting, separated proteins are transferred to a membrane and probed.

The target of experiment [5] is T2, Peroxisome proliferator-activated receptor gamma (Mus musculus). Briefly: Agonist activity at PPARgamma in mouse RAW264.7 cells assessed as inhibition of LPS-induced MAPK p38 phosphorylation at Thr180/Tyr182 residues at 10 uM preincubated for 1 hr followed by LPS stimulation and measured after 4 hrs by Western blot analysis. The format is cell-based. The essentials: as §3

Experiment [6] deals with Mus musculus. Briefly: Anti-inflammatory activity in LPS-induced sepsis shock mouse model assessed as survival rate at 20 mg/kg, iv pretreated daily for 5 days followed LPS treatment on day 5 at 1 hr post last dose and measured after 7 days relative to control. The class given is functional. The essentials: as §2
In experiment [7] the target is T1, Anthranilate--CoA ligase (Pseudomonas aeruginosa (strain ATCC 15692 / DSM 22644 / CIP 104116 /JCM 14847 / LMG 12228 / 1C / PRS 101 / PAO1)). Briefly: Inhibition of Pseudomonas aeruginosa PAO1 GFP-fused quorum sensing pqsA measured every 15 mins up to 12 hrs by GFP reporter gene assay. The essentials:
as §1

Experiment [8] has the same target. Put plainly: Inhibition of Pseudomonas aeruginosa PAO1 GFP-fused quorum sensing pqsA at 5 to 100 uM measured every 15 mins up to 12 hrs by GFP reporter gene assay. In outline:
as §1

Chain of Elastase (Pseudomonas aeruginosa (strain ATCC 15692 / PAO1 / 1C / PRS 101 / LMG12228)) (P14756 198-498 limits assumed): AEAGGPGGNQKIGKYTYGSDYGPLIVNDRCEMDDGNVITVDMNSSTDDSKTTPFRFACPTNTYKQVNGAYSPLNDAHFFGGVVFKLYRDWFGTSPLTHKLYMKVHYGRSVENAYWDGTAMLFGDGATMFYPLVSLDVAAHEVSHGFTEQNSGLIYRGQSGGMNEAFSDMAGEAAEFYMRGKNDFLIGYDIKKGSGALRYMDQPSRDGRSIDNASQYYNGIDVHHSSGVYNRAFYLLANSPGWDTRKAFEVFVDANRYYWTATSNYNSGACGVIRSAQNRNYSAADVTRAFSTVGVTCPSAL

As for `O=C(Cc1ccc(F)cc1)Nc1ccc(CC2=CC(=O)OC2=CBr)cc1`, the inhibition (in general, the relative decrease from the control value, in per cent) in experiment [1] was 50.3%; in experiment [3], 15.2%; in experiment [7] it was “Dose-dependent effect”. The survival at 5 mg/kg in the experiment on Mus musculus [2] was 36.5%. The Activity in the experiment on RAW264.7 worked out at 17 pg/mL. Further, the inhibition result in experiment [4] and in experiment [5] was “Active” each time. The survival at 20 mg/kg in the experiment with Mus musculus [6] came out at 45.5%.

With `O=C(C=Cc1ccccc1)Nc1ccc(CC2=CC(=O)O/C2=C/Br)cc1`, the inhibition in experiment [1] was 23.1%; in experiment [3], 11.8%. For the same molecule, in [8], the inhibition entry is “inactive”. Also, the Activity in the experiment on RAW264.7 worked out at 19.6 pg/mL. The inhibition result in [4] and in experiment [5] was “Active” each time.
